# Test results: ChEMBL document CHEMBL1122923, “Structural features of imidazole derivatives that enhance styrene oxide hydrolase activity in rat hepatic microsomes” (J Med Chem, 1985)
# Legend:
# Rattus norvegicus [1] = species: Rattus norvegicus; assay: Maximum enhancement of styrene oxide hydrolase activity was reported at compound concentration of 1e-3 M
# [2] = target: T1, Epoxide hydrolase 1 (Rattus norvegicus) (UniProt P07687); assay: Enhanced styrene oxide hydrolase activity pH 8.7; type: functional
# T1 sequence (whole entry): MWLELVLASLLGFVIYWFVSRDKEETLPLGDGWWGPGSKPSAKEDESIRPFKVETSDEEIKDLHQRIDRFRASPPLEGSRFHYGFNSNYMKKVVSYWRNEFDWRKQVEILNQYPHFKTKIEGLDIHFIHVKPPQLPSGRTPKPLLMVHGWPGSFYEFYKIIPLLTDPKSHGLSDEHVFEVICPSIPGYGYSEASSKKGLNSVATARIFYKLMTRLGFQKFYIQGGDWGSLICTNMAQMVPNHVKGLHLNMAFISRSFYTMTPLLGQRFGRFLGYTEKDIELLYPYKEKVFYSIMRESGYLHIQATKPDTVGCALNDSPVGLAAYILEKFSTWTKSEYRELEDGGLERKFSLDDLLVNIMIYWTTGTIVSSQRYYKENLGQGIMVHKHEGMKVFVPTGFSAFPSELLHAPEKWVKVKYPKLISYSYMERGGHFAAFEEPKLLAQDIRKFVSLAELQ
# Summary of the method: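 Imidazoles were added from aqueous solution, with diluted HCl or solvent in reference tubes, and incubated 10 min at 37 °C. Hexane stopped the reaction; tubes were run in duplicate. E100 (the concentration giving a 100% rise) came from the linear concentration-effect plot; mean ± SD over n rats.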
# [3] = target: T1, Epoxide hydrolase 1 (Rattus norvegicus); assay: (§1) Enhancement of epoxide hydrolase activity
# Summary of the method: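 Microsomes from untreated rats with a concentration series of N-1-substituted imidazoles added from aqueous solution. Styrene oxide hydrolysis in 0.25 M Tris-Cl pH 8.7, 0.03% Tween-80, 10 min, duplicate tubes, no-tissue blanks. E100 is the concentration giving 100% enhancement, read from the linear concentration-effect range using at least three concentrations on each side. Mean ± SD over individual rats.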
# Rattus norvegicus [4] = species: Rattus norvegicus; assay: Maximum enhancement of styrene oxide hydrolase activity was reported at compound concentration of 1e-1M
# [5] = Partition coefficient (logP); type: physicochemical; conditions: octanol/water
# Rattus norvegicus [6] = species: Rattus norvegicus; assay: Maximum enhancement of styrene oxide hydrolase activity was reported at compound concentration of 5e-2M
# Rattus norvegicus [7] = species: Rattus norvegicus; assay: Maximum enhancement of styrene oxide hydrolase activity was reported at compound concentration of 5e-3 M
# [8] = target: T1, Epoxide hydrolase 1 (Rattus norvegicus); assay: as §1; remark: listed apart in the source
# Summary of the method: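 Microsomes from untreated rats, or rats given PB 80 mg/kg or 3MC 40 mg/kg ip daily for 3 days; 0.1-0.2 mg protein, 0.25 M Tris-Cl pH 8.7, 0.03% Tween-80. Value is the ratio of activity with to without derivative; mean ± SD, 3-4 rats.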
# Rattus norvegicus [9] = species: Rattus norvegicus; assay: Enhancement of styrene hydrolase activity was determined in male wistar rat hepatic microsomes given to phenobarbital treated rats.; conditions: Liver
# Summary of the method: (§2)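 Rats were given phenobarbital 80 mg/kg ip daily for 3 days before washed hepatic microsomes were prepared. Ratio of activity with vs without derivative, from 3-4 rats or individual values.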
# Rattus norvegicus [10] = species: Rattus norvegicus; assay: Enhancement of styrene hydrolase activity was determined in male wistar rat hepatic microsomes given to untreated rats.; conditions: Liver
# Summary of the method: (§3)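 Hepatic microsomes (washed) from untreated male Wistar rats (200 ± 20 g). Incubation: 0.25 M Tris-Cl pH 8.7, 0.03% Tween-80, 0.1-0.2 mg protein, 37 °C, 10 min, stopped with hexanes, duplicate tubes. Enhancement is the activity ratio with/without derivative, mean ± SD of 3-4 rats.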
# Rattus norvegicus [11] = species: Rattus norvegicus; assay: Enhancement of styrene hydrolase activity was determined in male wistar rat hepatic microsomes given to 3-methylcholanthrene treated rats.; conditions: Liver
# Summary of the method: (§4)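 Male Wistar rats were pretreated ip with 3-methylcholanthrene 40 mg/kg daily for 3 days; washed liver microsomes were then prepared. Reported as activity ratio ± SD, n = 3-4 or individual.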
# Rattus norvegicus [12] = species: Rattus norvegicus; assay: Maximum enhancement of styrene oxide hydrolase activity was reported at compound concentration of 5e-4 M
# Summary of the method: (§5)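 Washed liver microsomes from untreated male Wistar rats (200 ± 20 g), stored at -20 °C. Tubes (0.145 mL) held 0.25 M Tris-Cl pH 8.7, 0.03% Tween-80, 0.1-0.2 mg microsomal protein and ¹⁴C-styrene oxide. Imidazoles were added from aqueous solution, in duplicate tubes at each concentration. Incubation was 10 min at 37 °C, stopped with hexanes. Maximum enhancement is the highest activity ratio (with/without additive) observed; mean ± SD over individual rats.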
# Rattus norvegicus [13] = species: Rattus norvegicus; assay: Enhancement of styrene hydrolase activity was determined in male wistar rat hepatic microsomes given to phenobarbital treated rats; conditions: Liver; summary of the method: as §2
# Rattus norvegicus [14] = species: Rattus norvegicus; assay: Maximum enhancement of styrene oxide hydrolase activity was reported at compound concentration of 1e-2M
# Rattus norvegicus [15] = species: Rattus norvegicus; assay: Enhancement of styrene hydrolase activity was determined in male wistar rat hepatic microsomes given to untreated rats; conditions: Liver; summary of the method: as §3
# Rattus norvegicus [16] = species: Rattus norvegicus; assay: Enhancement of styrene hydrolase activity was determined in male wistar rat hepatic microsomes given to 3-methylcholanthrene treated rats; conditions: Liver; summary of the method: as §4
# Rattus norvegicus [17] = species: Rattus norvegicus; assay: Maximum enhancement of styrene oxide hydrolase activity was reported at compound concentration of 1e-4M; summary of the method: as §5
SMILES,E100 [2] [µM],logP ([5]; read-out: logP),Log 1/E100 [8],also measured
CC(=O)N1CCN(c2ccc(OCC3COC(Cn4ccnc4)(c4ccc(Cl)cc4Cl)O3)cc2)CC1 (centres undefined),54,–,–,Max enhancement (Rattus norvegicus [1]): 3.3
c1c[nH]cn1 [IMIDAZOLE],8800,-0.42,–,Log 1/E100 [3]: 2.05; Max enhancement (Rattus norvegicus [4]): 5.1
CCn1ccnc1,2800,0.81,–,Log 1/E100 [3]: 2.55; Max enhancement (Rattus norvegicus [6]): 4.6
c1ccc(Cn2ccnc2)cc1 [BENZYLIMIDAZOLE],230,2.01,3.64,Max enhancement (Rattus norvegicus [7]): 5.7
O=[N+]([O-])c1ccc(-n2ccnc2)cc1,3900,1.19,2.4,Max enhancement (Rattus norvegicus [1]): 1.3
c1ccc(-c2c[nH]cn2)cc1,–,–,–,Enhancement (Rattus norvegicus [9]): 2.45; Enhancement (Rattus norvegicus [10]): 2.3; Enhancement (Rattus norvegicus [11]): 2.61
Oc1ccc(-n2ccnc2)cc1,240,0.94,3.62,Max enhancement (Rattus norvegicus [1]): 3.8
Clc1ccc(COC(Cn2ccnc2)c2ccc(Cl)cc2Cl)c(Cl)c1 (centres undefined) [MICONAZOLE],84,5.84,4.08,Max enhancement (Rattus norvegicus [12]): 3.1
c1ccc(-n2ccnc2)cc1,330,1.48,3.48,Enhancement (Rattus norvegicus [13]): 3.15; Max enhancement (Rattus norvegicus [14]): 4.7; Enhancement (Rattus norvegicus [15]): 3.34; Enhancement (Rattus norvegicus [16]): 3.75
Fc1ccc(-n2ccnc2)cc1,550,1.67,3.26,Max enhancement (Rattus norvegicus [7]): 4.4
Clc1ccccc1C(c1ccccc1)(c1ccccc1)n1ccnc1 [CLOTRIMAZOLE],6.2,–,–,Log 1/E100 [3]: 5.21; logP [5]: 6.14; Max enhancement (Rattus norvegicus [17]): 5.4
c1ccc(C2NCCN2)cc1,–,–,–,Enhancement (Rattus norvegicus [13]): 1.11; Enhancement (Rattus norvegicus [15]): 1.19; Enhancement (Rattus norvegicus [16]): 1.15
c1ccc(-c2ncc[nH]2)cc1,–,–,–,Enhancement (Rattus norvegicus [9]): 1.99; Enhancement (Rattus norvegicus [10]): 2; Enhancement (Rattus norvegicus [11]): 2.09
Cn1ccnc1 [1-METHYLIMIDAZOLE],12000,0.28,1.94,Max enhancement (Rattus norvegicus [6]): 3.9
